Test results reported in article PMC9536290 (Clinical Infectious Diseases: An Official Publication of …, 2022).
“And” between values parts separate entries of the source, which are not always exact repeats. Equal values may be shown once.

How the values were obtained:
[1] = system: HIV-1 with A364V mutation; test: Phenotypic resistance of participant virus with A364V; assay type: cell-based; conditions: virus of 1 participant (200 mg) with full conversion to A364V
[2] = Phase IIa monotherapy study: safety and tolerability; assay type: in vivo, HIV-1–positive, treatment-naive adults; conditions: for Drug-related AEs: Abdominal pain / Drug-related AEs: Any event / Drug-related AEs: Chromaturia / Drug-related AEs: Diarrhea / Drug-related AEs: Epistaxis / Drug-related AEs: Fatigue / Drug-related AEs: Headache / Drug-related AEs: Maculopapular rash / Drug-related AEs: Nausea / Drug-related AEs: Pruritus / Drug-related AEs: Vomiting / Total AEs: Abdominal pain / Total AEs: Any event / Total AEs: Diarrhea / Total AEs: Headache / Total AEs: Lymphadenopathy / Total AEs: Nasopharyngitis / Total AEs: Oropharyngeal pain / Total AEs: Vomiting / Serious AEs: Anal abscess / Serious AEs: Congestive cardiomyopathy: n = 6; for Serious AEs: Anal abscess / Serious AEs: Congestive cardiomyopathy: considered not related to the study drug
Procedure, shortened: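 Adults were ART-naive, aged 18–65 years, with HIV-1 RNA ≥5000 copies/mL and CD4+ ≥350 cells/mm3. They received placebo or oral once-daily doses after a moderate-fat meal: 10 or 200 mg for 10 days (part 1), or 40–140 mg for 7 days (part 2). Safety was monitored through adverse events, clinical laboratory tests, electrocardiograms and vital signs.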

HIV-1 = test: Phase IIa monotherapy study: antiviral effect; assay type: in vivo, HIV-1–positive, treatment-naive adults; conditions: for Plasma HIV-1 RNA change from baseline to nadir, mean (SD): n = 6; for Modeled plasma HIV-1 RNA maximum change (nadir), least squares mean (90% CI): mixed-effects model
Procedure, shortened: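 Randomized, double-blind, placebo-controlled oral monotherapy, once daily after a moderate-fat meal (≥400 calories, ≥120 from fat) taken 30 minutes before dosing. Part 1: 10 or 200 mg for 10 days. Part 2: 40–140 mg for 7 days, then combination ART from day 8. Plasma HIV-1 RNA endpoints were maximum change and change to day 11 (part 1) or day 8 (part 2). Maximum change was fitted by a mixed-effects linear model; dose–response by an Emax model pooling both parts (ED50).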

[3] = 10 mg once daily, part 1 (10 days)
[4] = 40 mg once daily, part 2 (7 days)
[5] = 80 mg once daily, part 2 (7 days)
[6] = 140 mg once daily, part 2 (7 days)
[7] = 200 mg once daily, part 1 (10 days)
[8] = all doses combined, % of 34 participants

C=C(C)[C@@H]1CC[C@]2(NCCN3CCS(=O)(=O)CC3)CC[C@]3(C)[C@H](CC[C@@H]4[C@@]5(C)CC=C(C6=CC[C@@](CF)(C(=O)O)CC6)C(C)(C)[C@@H]5CC[C@]43C)[C@@H]12 [GSK’254]
−0.34 (−.67 to −.00) log10 copies/mL: Modeled plasma HIV-1 RNA maximum change (nadir), least squares mean (90% CI) (HIV-1; [3])
−0.4 log10: Maximum change in HIV-1 RNA (HIV-1; 10 mg once daily, 10 days)
2 (33) n (%): Drug-related AEs: Any event [2, 3] | Drug-related AEs: Any event [2, 4] | Drug-related AEs: Abdominal pain [2, 5] | Drug-related AEs: Any event [2, 5] | Total AEs: Abdominal pain [2, 5] | Drug-related AEs: Any event [2, 7] | Total AEs: Headache [2, 7] | Total AEs: Nasopharyngitis [2, 7] | Total AEs: Oropharyngeal pain [2, 7]
mild-to-moderate: Intensity of AEs and SAEs ([2]; all doses, except 1 participant with 2 grade 3 non-drug-related AEs)
5 (83) n (%): Total AEs: Any event [2, 4] | Total AEs: Any event [2, 6] | Total AEs: Any event [2, 7]
no deaths were reported: Deaths ([2]; all doses)
3 participants: Participants with >1.5-log10 decline in HIV-1 RNA from baseline at Day 8 (HIV-1; 140-mg group (n = 6))
Fourteen: Number of drug-related AEs overall ([2]; all doses combined)
8.0 days: Median time to nadir in HIV-1 RNA (HIV-1; part 2 (7 days dosing))
1.5 log10: Maximum mean decline in HIV-1 RNA (HIV-1; 140-mg group)
No clinically significant trends: Trends in laboratory values, electrocardiograms, or vital signs ([2]; across treatment groups in parts 1 or 2)
−0.36 (0.25) log10 copies/mL: Plasma HIV-1 RNA change from baseline to nadir, mean (SD) (HIV-1; [3])
3 (50) n (%): Total AEs: Any event [2, 3]
−1.5 log10: Maximum change in HIV-1 RNA (HIV-1; 140 mg once daily, 7 days)
4 (67) n (%): Total AEs: Any event [2, 5]
−1.45 (0.24) log10 copies/mL: Plasma HIV-1 RNA change from baseline to primary endpoint, mean (SD) (HIV-1; 140 mg once daily, part 2, Day 8, n = 6)
≥ 1 log10: Decline in HIV-1 RNA (HIV-1; doses ≥40 mg, regardless of dosing duration)
2 n: Participants reporting abdominal pain overall ([2]; all doses combined) | Participants reporting vomiting overall ([2]; all doses combined)
9 (26%) n (%): Participants reporting drug-related AEs overall [2, 8]
−1.05 (−1.29 to −.82) log10 copies/mL: Modeled plasma HIV-1 RNA maximum change (nadir), least squares mean (90% CI) (HIV-1; [4])
−0.22 (0.31) log10 copies/mL: Plasma HIV-1 RNA change from baseline to primary endpoint, mean (SD) (HIV-1; 10 mg once daily, part 1, Day 11, n = 6)
−1.96 (0.34) log10 copies/mL: Plasma HIV-1 RNA change from baseline to primary endpoint, mean (SD) (HIV-1; 200 mg once daily, part 1, Day 11, n = 6)
2 log10: Potency as an antiviral (maximum change in HIV-1 RNA) (HIV-1; monotherapy)
0.36 log10: Maximum mean decline from baseline in HIV-1 RNA (HIV-1; 10-mg dose)
−1.93 (−2.24 to −1.62) log10 copies/mL: Modeled plasma HIV-1 RNA maximum change (nadir), least squares mean (90% CI) (HIV-1; [7])
4 n: Participants reporting headache overall ([2]; all doses combined)
−1.02 (0.33) log10 copies/mL: Plasma HIV-1 RNA change from baseline to nadir, mean (SD) (HIV-1; [5]) | Plasma HIV-1 RNA change from baseline to primary endpoint, mean (SD) (HIV-1; 80 mg once daily, part 2, Day 8, n = 6)
0 n (%): Drug-related AEs: Abdominal pain [2, 3] | Drug-related AEs: Epistaxis [2, 3] | Drug-related AEs: Fatigue [2, 3] | Drug-related AEs: Headache [2, 3] | Drug-related AEs: Maculopapular rash [2, 3] | Drug-related AEs: Pruritus [2, 3] | Total AEs: Abdominal pain [2, 3] | Total AEs: Headache [2, 3] | Total AEs: Nasopharyngitis [2, 3] | Total AEs: Oropharyngeal pain [2, 3] | Drug-related AEs: Abdominal pain [2, 4] | Drug-related AEs: Chromaturia [2, 4] | Drug-related AEs: Headache [2, 4] | Drug-related AEs: Maculopapular rash [2, 4] | Drug-related AEs: Nausea [2, 4] | Drug-related AEs: Pruritus [2, 4] | Drug-related AEs: Vomiting [2, 4] | Total AEs: Abdominal pain [2, 4] | Total AEs: Lymphadenopathy [2, 4] | Total AEs: Nasopharyngitis [2, 4] | Total AEs: Oropharyngeal pain [2, 4] | Total AEs: Vomiting [2, 4] | Drug-related AEs: Chromaturia [2, 5] | Drug-related AEs: Diarrhea [2, 5] | Drug-related AEs: Epistaxis [2, 5] | Drug-related AEs: Fatigue [2, 5] | Drug-related AEs: Headache [2, 5] | Drug-related AEs: Maculopapular rash [2, 5] | Drug-related AEs: Nausea [2, 5] | Drug-related AEs: Pruritus [2, 5] | Drug-related AEs: Vomiting [2, 5] | Total AEs: Diarrhea [2, 5] | Total AEs: Headache [2, 5] | Total AEs: Lymphadenopathy [2, 5] | Total AEs: Nasopharyngitis [2, 5] | Total AEs: Oropharyngeal pain [2, 5] | Total AEs: Vomiting [2, 5] | Drug-related AEs: Abdominal pain [2, 6] | Drug-related AEs: Chromaturia [2, 6] | Drug-related AEs: Diarrhea [2, 6] | Drug-related AEs: Epistaxis [2, 6] | Drug-related AEs: Fatigue [2, 6] | Drug-related AEs: Headache [2, 6] | Drug-related AEs: Nausea [2, 6] | Drug-related AEs: Vomiting [2, 6] | Total AEs: Abdominal pain [2, 6] | Total AEs: Diarrhea [2, 6] | Total AEs: Lymphadenopathy [2, 6] | Total AEs: Nasopharyngitis [2, 6] | Total AEs: Vomiting [2, 6] | Serious AEs: Congestive cardiomyopathy [2, 6] | Drug-related AEs: Abdominal pain [2, 7] | Drug-related AEs: Chromaturia [2, 7] | Drug-related AEs: Epistaxis [2, 7] | Drug-related AEs: Fatigue [2, 7] | Drug-related AEs: Maculopapular rash [2, 7] | Drug-related AEs: Nausea [2, 7] | Drug-related AEs: Pruritus [2, 7] | Total AEs: Abdominal pain [2, 7] | Serious AEs: Anal abscess [2, 7] | Serious AEs: Congestive cardiomyopathy [2, 7]
−1.49 (0.27) log10 copies/mL: Plasma HIV-1 RNA change from baseline to nadir, mean (SD) (HIV-1; [6])
−2.01 (0.33) log10 copies/mL: Plasma HIV-1 RNA change from baseline to nadir, mean (SD) (HIV-1; [7])
−0.94 (−1.16 to −.72) log10 copies/mL: Modeled plasma HIV-1 RNA maximum change (nadir), least squares mean (90% CI) (HIV-1; [5])
−1.2 log10: Maximum change in HIV-1 RNA (HIV-1; 40 mg once daily, 7 days)
> 1.5 log10: Decline from baseline in HIV-1 RNA at day 11 in all participants (HIV-1; 200-mg group, day 11)
No AEs led to treatment discontinuation: AEs leading to treatment discontinuation ([2]; all doses)
−1.18 (0.44) log10 copies/mL: Plasma HIV-1 RNA change from baseline to nadir, mean (SD) (HIV-1; [4]) | Plasma HIV-1 RNA change from baseline to primary endpoint, mean (SD) (HIV-1; 40 mg once daily, part 2, Day 8, n = 6)
−2.0 log10: Maximum change in HIV-1 RNA (HIV-1; 200 mg once daily, 10 days)
1 participants: Participants with >1.5-log10 decline in HIV-1 RNA from baseline at Day 8 (HIV-1; 40-mg group (n = 6))
1 (17) n (%): Drug-related AEs: Chromaturia [2, 3] | Drug-related AEs: Diarrhea [2, 3] | Drug-related AEs: Nausea [2, 3] | Drug-related AEs: Vomiting [2, 3] | Total AEs: Diarrhea [2, 3] | Total AEs: Lymphadenopathy [2, 3] | Total AEs: Vomiting [2, 3] | Drug-related AEs: Diarrhea [2, 4] | Drug-related AEs: Epistaxis [2, 4] | Drug-related AEs: Fatigue [2, 4] | Total AEs: Diarrhea [2, 4] | Total AEs: Headache [2, 4] | Drug-related AEs: Any event [2, 6] | Drug-related AEs: Maculopapular rash [2, 6] | Drug-related AEs: Pruritus [2, 6] | Total AEs: Headache [2, 6] | Total AEs: Oropharyngeal pain [2, 6] | Serious AEs: Anal abscess [2, 6] | Drug-related AEs: Diarrhea [2, 7] | Drug-related AEs: Headache [2, 7] | Drug-related AEs: Vomiting [2, 7] | Total AEs: Diarrhea [2, 7] | Total AEs: Lymphadenopathy [2, 7] | Total AEs: Vomiting [2, 7]
−1.49 (−1.70 to − 1.28) log10 copies/mL: Modeled plasma HIV-1 RNA maximum change (nadir), least squares mean (90% CI) (HIV-1; [6])
2.0 log10: Maximum mean decline in HIV-1 RNA (HIV-1; 200-mg group)
7 (21%) n (%): Participants with gastrointestinal AEs overall [2, 8]
22 (65%) n (%): Participants reporting AEs overall ([2]; all doses, % of 34 participants incl. placebo (n = 4), all had received GSK’254)
42.67 mg and 42.7 mg and ~ 43 mg: Half maximal effective dose (ED50) (HIV-1; Emax nonlinear model, maximum change in HIV-1 RNA to day 8 vs dose, once daily)
3 n: Participants reporting diarrhea overall ([2]; all doses combined) | Participants reporting oropharyngeal pain overall ([2]; all doses combined)
−1.0 log10: Maximum change in HIV-1 RNA (HIV-1; 80 mg once daily, 7 days)
11.5 days: Median time to nadir in HIV-1 RNA (HIV-1; part 1 (10 days dosing))
132 fold: Fold change in half maximal inhibitory concentration (phenotypic resistance) [1]
